Source: ChEMBL document CHEMBL1926577, “Novel 1,3,4-heterodiazole analogues: synthesis and in-vitro antitumor activity” (2012)
Calls of active or inactive are those of the source. The calls are words filed in the database; no cut-off is given here.

Key:
Assay type in all cases: functional
HCT-15 = assay: Growth inhibition of human HCT15 cells at 10 uM after 48 hrs by coulter counter method; settings: HCT-15, 48 h, read-out: GI
In short: (§1)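 NCI 60-cell-line panel, single dose. Compound dissolved first in DMSO, then diluted in phosphate-buffered saline so that every final dilution held under 1% DMSO. Duplicate wells received cells at 6 × 10⁴ cells/ml. Controls held PBS/DMSO at the same dilution. Plates were incubated 48 h at 37 °C under 5% CO₂. Cells were then diluted 10-fold in saline and counted on a Coulter counter, with counts corrected for the dilution. Results are given as percent growth inhibition.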

SNB-75 = assay: Growth inhibition of human SNB75 cells at 10 uM after 48 hrs by coulter counter method; settings: SNB-75, 48 h, read-out: GI; in short: as §1
U-251 = assay: Growth inhibition of human U251 cells at 10 uM after 48 hrs by coulter counter method; settings: U-251, 48 h, read-out: GI; in short: as §1
K562 = assay: Growth inhibition of human K562 cells at 10 uM after 48 hrs by coulter counter method; settings: K562, 48 h, read-out: GI; in short: as §1
Melanoma cell = assay: Growth inhibition of human Melanoma cells after 48 hrs by coulter counter method
In short: (§2)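 NCI 60-line panel cells. Compound is dissolved in DMSO and diluted in phosphate-buffered saline, with final DMSO below 1%. It is added in duplicate wells to cultures at 6 × 10⁴ cells/ml and held at 37 °C, 5% CO₂, humidified, for 48 h. Cells are diluted 10-fold in saline, counted by Coulter counter and dilution-corrected. Vehicle controls contain PBS plus DMSO.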

A549 = assay: Growth inhibition of human A549 cells at 10 uM after 48 hrs by coulter counter method; settings: A549, 48 h, read-out: GI; in short: as §1
HT-29 = assay: Growth inhibition of human HT-29 cells at 10 uM after 48 hrs by coulter counter method; settings: HT-29, 48 h, read-out: GI; in short: as §1
UACC-62 = assay: Growth inhibition of human UACC62 cells at 10 uM after 48 hrs by coulter counter method; settings: UACC-62, 48 h, read-out: GI; in short: as §1
UACC-257 = assay: Growth inhibition of human UACC257 cells at 10 uM after 48 hrs by coulter counter method; settings: UACC-257, 48 h, read-out: GI; in short: as §1
[1] = Growth inhibition of human colon cancer cells after 48 hrs by coulter counter method; settings: Cancer cell lines; in short: as §2
NCI-H522 = assay: Growth inhibition of human NCI-H522 cells at 10 uM after 48 hrs by coulter counter method; settings: NCI-H522, 48 h, read-out: GI; in short: as §1
MDA-MB-435 = assay: Growth inhibition of human MDA-MB-435 cells at 10 uM after 48 hrs by coulter counter method; settings: MDA-MB-435, 48 h, read-out: GI; in short: as §1
M14 = assay: Growth inhibition of human M14 cells at 10 uM after 48 hrs by coulter counter method; settings: M14, 48 h, read-out: GI; in short: as §1
UO-31 = assay: Growth inhibition of human UO31 cells at 10 uM after 48 hrs by coulter counter method; in short: as §1
CCRF-CEM = assay: Growth inhibition of human CCRF-CEM cells at 10 uM after 48 hrs by coulter counter method; settings: read-out: GI; in short: as §1
[2] = Growth inhibition of human ovarian cancer cells after 48 hrs by coulter counter method; settings: Cancer cell lines; in short: as §2
SN12C = assay: Growth inhibition of human SN12C cells at 10 uM after 48 hrs by coulter counter method; settings: read-out: GI; in short: as §1
SK-MEL-5 = assay: Growth inhibition of human SK-MEL-5 cells at 10 uM after 48 hrs by coulter counter method; settings: SK-MEL-5, 48 h, read-out: GI; in short: as §1
RPMI-8226 = assay: Growth inhibition of human RPMI8226 cells at 10 uM after 48 hrs by coulter counter method; settings: RPMI-8226, 48 h, read-out: GI; in short: as §1
[3] = Growth inhibition of human renal cancer cells after 48 hrs by coulter counter method; settings: Cancer cell lines; in short: as §2
NCI-H226 = assay: Growth inhibition of human NCI-H226 cells at 10 uM after 48 hrs by coulter counter method; settings: NCI-H226, 48 h, read-out: GI; in short: as §1
KM12 = assay: Growth inhibition of human KM12 cells at 10 uM after 48 hrs by coulter counter method; settings: KM12, 48 h, read-out: GI; in short: as §1
NCI-H322M = assay: Growth inhibition of human NCI-H322M cells at 10 uM after 48 hrs by coulter counter method; settings: read-out: GI; in short: as §1
EKVX = assay: Growth inhibition of human EKVX cells at 10 uM after 48 hrs by coulter counter method; settings: read-out: GI; in short: as §1
PC-3 = assay: Growth inhibition of human PC3 cells at 10 uM after 48 hrs by coulter counter method; settings: PC-3, 48 h, read-out: GI; in short: as §1
MDA-MB-468 = assay: Growth inhibition of human MDA-MB-468 cells at 10 uM after 48 hrs by coulter counter method; settings: MDA-MB-468, 48 h, read-out: GI; in short: as §1
SF-268 = assay: Growth inhibition of human SF268 cells at 10 uM after 48 hrs by coulter counter method; settings: SF-268, 48 h, read-out: GI; in short: as §1
[4] = Growth inhibition of human breast cancer cells after 48 hrs by coulter counter method; settings: Cancer cell lines; in short: as §2
786-0 = assay: Growth inhibition of human 786-0 cells at 10 uM after 48 hrs by coulter counter method; settings: 786-0, 48 h, read-out: GI; in short: as §1
TK-10 = assay: Growth inhibition of human TK10 cells at 10 uM after 48 hrs by coulter counter method; settings: TK-10, 48 h, read-out: GI; in short: as §1
[5] = Growth inhibition of human leukemia cells after 48 hrs by coulter counter method; settings: Leukemia cell; in short: as §2
HL-60(TB) = assay: Growth inhibition of human HL-60(TB) cells at 10 uM after 48 hrs by coulter counter method; settings: HL-60, 48 h, read-out: GI
In short: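 Single-dose screen on the NCI 60-line panel (leukemia subpanel). Compound is dissolved in DMSO and diluted in PBS, with final DMSO below 1%. Duplicate wells hold 6 × 10⁴ cells/ml at 37 °C, 5% CO₂, for 48 h. Cells are counted by Coulter counter after 10-fold saline dilution. Read-out is percent growth versus PBS/DMSO controls, expressed as % growth inhibition.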

SK-MEL-28 = assay: Growth inhibition of human SK-MEL-28 cells at 10 uM after 48 hrs by coulter counter method; settings: SK-MEL-28, 48 h, read-out: GI; in short: as §1
BT-549 = assay: Growth inhibition of human BT549 cells at 10 uM after 48 hrs by coulter counter method; settings: BT-549, 48 h, read-out: GI; in short: as §1
[6] = read-out: LC50 (the source's name)

In the case of `O=C1CN2N=C(c3ccccc3)SC2=N1`, the inhibition of growth at 10 µM (HCT-15) is reported as 44.8%, the inhibition of growth at 10 µM (SNB-75) is reported as 88.3% and the inhibition of growth at 10 µM (U-251) is reported as 58.3%. The inhibition of growth at 10 µM (K562) was 34.8%, the GI50 (Melanoma cell) was 8 µM and the LC50 (Melanoma cell) was 51.4 µM. The TGI (Melanoma cell) was 20.1 µM, the inhibition of growth at 10 µM (A549) was 39.2% and the inhibition of growth at 10 µM (HT-29) was 36.2%. The inhibition of growth at 10 µM (UACC-62) was 27.8%, the inhibition of growth at 10 µM (UACC-257) was 48.4% and the GI50 [1] was 9.4 µM. For the same compound, the LC50 [1] was 67.1 µM, the TGI [1] was 24.9 µM and the inhibition of growth at 10 µM (NCI-H522) was 46.5%. The inhibition of growth at 10 µM (MDA-MB-435) was 30.4%, the inhibition of growth at 10 µM (M14) was 30.2% and the “growth inhibition (GI)” value (UO-31) was “Active”. For the same compound, the inhibition of growth at 10 µM (CCRF-CEM) was 88.2%, the GI50 [2] was 7.7 µM and the TGI [2] was 33.5 µM. It also gave a CC50 [2, 6] of 83.9 µM, an inhibition of growth at 10 µM (SN12C) of 32.9% and an inhibition of growth at 10 µM (SK-MEL-5) of 35.2%. The inhibition of growth at 10 µM (RPMI-8226) was 72.2%, the GI50 [3] was 8.9 µM and the TGI [3] was 16.6 µM. For the same compound, the CC50 [3, 6] was 42.3 µM, the inhibition of growth at 10 µM (NCI-H226) was 27.7% and the inhibition of growth at 10 µM (KM12) was 21.8%. The inhibition of growth at 10 µM (NCI-H322M) was 22.1%, the inhibition of growth at 10 µM (EKVX) was 94.5% and the inhibition of growth at 10 µM (PC-3) was 30.1%. For the same compound, the inhibition of growth at 10 µM (MDA-MB-468) was 61.5%, the inhibition of growth at 10 µM (SF-268) was 20% and the GI50 [4] was 6.9 µM. It also gave a TGI [4] of 23.7 µM, a CC50 [4, 6] of 71.3 µM and an inhibition of growth at 10 µM (786-0) of 25.1%. The inhibition of growth at 10 µM (TK-10) was 25.4%, the GI50 [5] was 4.1 µM and the TGI [5] was 25.9 µM. It also gave a CC50 [5, 6] of over 100 µM, an inhibition of growth at 10 µM (HL-60(TB)) of 21% and an inhibition of growth at 10 µM (SK-MEL-28) of 10.4%. For the same compound, the inhibition of growth at 10 µM (BT-549) was 53.4%.
